Source: ChEMBL document CHEMBL1124528, “Tetrahydrothiadiazoloisoquinolines: synthesis and inhibition of phenylethanolamine-N-methyltransferase” (J Med Chem, 1989)

Columns and labels:
[1] = system: Phenylethanolamine N-methyltransferase (rabbit); test: Ability to inhibit rabbit adrenal PNMT norepinephrine to epinephrine (E13), in vitro, at 10 e-4 M compound concentration.; details: Oryctolagus cuniculus
[2] = system: Phenylethanolamine N-methyltransferase (rabbit); test: Ability to inhibit rabbit adrenal PNMT norepinephrine to epinephrine (E13), in vitro, at 10 e-6 M; details: Oryctolagus cuniculus
[3] = system: Phenylethanolamine N-methyltransferase (rabbit); test: Ability to inhibit rabbit adrenal phenylethanolamine N-methyl-transferase norepinephrine to epinephrine (E13), in vitro, at 10 e-6 M; details: Oryctolagus cuniculus
Mus musculus [4] = test: Minimum active dose that causes decrease in endogenous adrenal epinephrine/norepinephrine ratio, when administered perorally in mice; format: functional
In short: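 Mice dosed orally b.i.d. (chronic administration), then adrenal E and NE content measured and the decrease in E/NE ratio determined. Minimum active dose is the lowest dose significant at p < 0.05 versus control by Student's t test.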

Rattus norvegicus = test: Ability to inhibit [3H]epinephrine biosynthesis was determined in the adrenal medulla of rats by administering 3 mg/kg of compound orally.; format: functional; details: po
Mus musculus [5] = test: Maximum inactive dose that causes decrease in endogenous adrenal epinephrine/norepinephrine ratio, when administered perorally in mice
Mus musculus [6] = test: Minimum active dose that causes decrease in endogenous epinephrine/norepinephrine ratio, when administered perorally in mice; format: functional
In short: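 Mice given compound orally, b.i.d., as chronic dosing, then adrenal gland E and NE content measured to give the E/NE ratio. Minimum active dose is the lowest dose giving p < 0.05 vs control by Student's t test.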

inhibition [1]	inhibition [2]	inhibition [3]	SMILES	other results
98%	51%	–	Clc1cc2snnc2c2c1CCNC2	–
37%	3%	–	Oc1nc2c3c(ccc2s1)CCNC3	–
41%	15%	–	Nc1nc2ccc3c(c2s1)CNCC3	–
–	–	91%	c1cc2nnsc2c2c1CCNC2	–
–	–	–	Cl.c1cc2snnc2c2c1CCNC2	MAD (Mus musculus [4]): 12.5 mg/kg; inhibition in vivo at 3 mg/kg (Rattus norvegicus): 87%; MID (Mus musculus [5]): 6.25 mg/kg
–	–	20%	c1cc2[nH]nnc2c2c1CCNC2	–
–	–	24%	c1nc2ccc3c(c2s1)CNCC3	–
–	–	–	Cl.Clc1ccc2c(c1Cl)CNCC2	inhibition in vivo at 3 mg/kg (Rattus norvegicus): 50%; MAD (Mus musculus [6]): 5 mg/kg; MID (Mus musculus [5]): 2.5 mg/kg
–	–	0%	c1nc2c3c(ccc2[nH]1)CCNC3	–
–	–	14%	c1ccc2c3c(ccc2c1)CCNC3	–
4%	1%	–	Oc1nc2c3c(ccc2[nH]1)CCNC3	–
